Assay results from ChEMBL document CHEMBL4376872, “Scaffold Hopping of Natural Product Evodiamine: Discovery of a Novel Antitumor Scaffold with Excellent Potency against Colon Cancer” (J Med Chem, 2020).
≈ marks a conversion by molar mass, not a printed value. Calls of active or inactive are those of the source. The calls are words filed in the database; no cut-off is given here.

Assays:
[1] = target: Poly [ADP-ribose] polymerase 1 (Homo sapiens) (UniProt P09874); assay: Inhibition of PARP1 (unknown origin) using biotin-NAD+, NAD+ and sIDNA as substrate at 5 uM incubated for 1 hr by ELISA relative to control
[2] = target: N-lysine methyltransferase KMT5A (Homo sapiens) (UniProt Q9NQR1); assay: Inhibition of SET8 (unknown origin) using plate-coated histone as substrate at 5 uM incubated for 90 mins in presence of 10 uM SAM by AlphaScreen assay relative to control
[3] = target: Tyrosine-protein phosphatase non-receptor type 11 (Homo sapiens) (UniProt Q06124); assay: Inhibition of SHP2 (unknown origin) using DiFMUP as substrate at 5 uM incubated for 30 mins by fluorescence based analysis
[4] = test system: Tyrosine-protein kinase ABL1 (Homo sapiens), P00519 [T315I]; assay: Inhibition of Abl T315I mutant (unknown origin) using Abltide as substrate at 5 uM incubated for 40 mins in presence of 10 uM ATP by kiase-Glo luminescence assay relative to control
[5] = target: Tyrosine-protein kinase ABL1 (Homo sapiens) (UniProt P00519); assay: Inhibition of Abl (unknown origin) using Abltide as substrate at 5 uM incubated for 40 mins in presence of 10 uM ATP by kiase-Glo luminescence assay relative to control
[6] = Antiproliferative activity against human SW579 cells assessed as reduction in cell viability incubated for 72 hrs by CCK8 assay; assay type: functional, cell-based; details: SW579, 72 h
[7] = target: Matrix metalloproteinase-9 (Homo sapiens) (UniProt P14780); assay: Inhibition of MMP9 (unknown origin) using Mca-PLGLDpaAR as substrate at 5 uM preincubated with enzyme for 2 hrs followed by incubation with substrate for 15 mins by fluorescence based analysis relative to control
K562 = assay: Antiproliferative activity against human K562 cells assessed as reduction in cell viability incubated for 72 hrs by CCK8 assay; assay type: functional, cell-based; details: K562, 72 h
[8] = target: Histone-lysine N-methyltransferase EHMT2 (Homo sapiens) (UniProt Q96KQ7); assay: Inhibition of N-terminal GST-tagged recombinant human G9a (785 to 1210 residues) expressed in Escherichia coli cells using biotinylated histone H3 peptide as substrate at 5 uM incubated for 90 mins in presence of 1 uM SAM by AlphaScreen assay relative to control
[9] = target: Focal adhesion kinase 1 (Homo sapiens) (UniProt Q05397); assay: Inhibition of FAK (unknown origin) using poly (Glu, Tyr) as substrate at 5 uM incubated for 40 mins in presence of 10 uM ATP by kiase-Glo luminescence assay relative to control
HCT-116 [10] = assay: Antiproliferative activity against human HCT116 cells assessed as reduction in cell viability incubated for 72 hrs by CCK8 assay; assay type: functional, cell-based; details: HCT-116, 72 h
[11] = target: DNMT3A2/3L complex (Homo sapiens) (UniProt Q9Y6K1+Q9UJW3); assay: Inhibition of DNMT3a/3L (unknown origin) using poly(dIdC) as substrate at 5 uM incubated for 3 hrs in presence of 20 uM SAM by fluorescence analysis; assay type: protein-complex assay
HCT-116 [12] = assay: Cell cycle arrest in human HCT116 cells assessed as accumulation in S phase at 12 nM incubated for 24 hrs by propidium iodide staining based flow cytometry (reference value: 42.31 %); assay type: functional
SK-HEP1 = assay: Antiproliferative activity against human SKHEP1 cells assessed as reduction in cell viability incubated for 72 hrs by CCK8 assay; assay type: functional, cell-based; details: SK-HEP1, 72 h
[13] = target: Lysine-specific demethylase 6B (Homo sapiens) (UniProt O15054); assay: Inhibition of JMJD3 (unknown origin) using biotinylated histone H3 peptide as substrate at 5 uM incubated for 60 mins by AlphaScreen assay relative to control
Homo sapiens = organism: Homo sapiens; assay: Inhibition of PDE4D7 (unknown origin) using FAM-cAMP as substrate at 5 uM incubated for 1 hr by fluorescence polarization assay relative to control
Tubulin (Homo sapiens) = Tubulin (Homo sapiens) (UniProt P68371+Q9H4B7+P0DPH7+P68366+Q13509+Q71U36+P04350+Q3ZCM7+P07437+P68363+Q9BQE3+Q6PEY2+Q13885+Q9BVA1+Q9BUF5); assay: Inhibition of tubulin polymerization in human HCT116 cells assessed as disruption of microtubule by measuring clustered microtubule arrangement in cytosol around the nucleus at 0.4 to 10 uM incubated for 12 hrs by immunofluorescence based analysis; assay type: cell-based
Method in brief: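 HCT116 cells were exposed to several concentrations for 12 h, with paclitaxel as the control. Nuclei were stained with DAPI and microtubules with mouse anti-α-tubulin. Microtubule organization was imaged by laser confocal microscopy.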

[14] = Aqueous solubility of compound at pH 7.4; assay type: physicochemical
[15] = target: 72 kDa type IV collagenase (Homo sapiens) (UniProt P08253); assay: Inhibition of MMP2 (unknown origin) using Mca-PLGLDpaAR as substrate at 5 uM preincubated with enzyme for 2 hrs followed by incubation with substrate for 15 mins by fluorescence based analysis relative to control
[16] = target: 3',5'-cyclic-AMP phosphodiesterase 4A (Homo sapiens) (UniProt P27815); assay: Inhibition of PDE4A4 (unknown origin) using FAM-cAMP as substrate at 5 uM incubated for 1 hr by fluorescence polarization assay relative to control
HCT-116 [17] = assay: Induction of apoptosis in human HCT116 cells at 0.20 uM incubated for 24 hrs by annexin V-FITC and propidium iodide staining based flow cytometry (reference value: 0.86 %); assay type: functional
Tubulin = Tubulin (Sus scrofa, UniProt P02554+P02550); assay: (§1) Inhibition of porcine brain tubulin polymerization measured at 1 min interval over 20 mins by absorbance based assay
Tubulin (Sus scrofa) = Tubulin (Sus scrofa) (UniProt P02554+P02550); assay: as §1
[18] = target: Protein arginine N-methyltransferase 1 (Homo sapiens) (UniProt Q99873); assay: Inhibition of PRMT1 (unknown origin) using plate-coated histone as substrate at 5 uM incubated for 90 mins in presence of 0.5 uM SAM by AlphaScreen assay relative to control
[19] = Toxicity in mouse xenografted with human HCT116 cells assessed as reduction in body weight at 4 mg/kg, ip bid for 21 days administration starting from 10 days after tumor cell implantation measured every 2 or 4 days till the end of the treatment period; assay type: organism-based; details: in vivo
Method in brief: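 Nude mice bearing HCT116 xenografts were given intraperitoneal doses on 21 consecutive days, with n = 6 per group including an untreated control group. Body weight was recorded to assess toxicity. Data are mean ± SEM, compared with the control group by Student's t test.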

NCI-H446 = assay: Antiproliferative activity against human NCI-H446 cells assessed as reduction in cell viability incubated for 72 hrs by CCK8 assay; assay type: functional, cell-based; details: NCI-H446, 72 h
HCT-116 [20] = assay: Cell cycle arrest in human HCT116 cells assessed as accumulation in G1 phase at 12 nM incubated for 24 hrs by propidium iodide staining based flow cytometry (reference value: 45.18 %); assay type: functional

Chain of 72 kDa type IV collagenase (Homo sapiens) (P08253 110-660 limits assumed): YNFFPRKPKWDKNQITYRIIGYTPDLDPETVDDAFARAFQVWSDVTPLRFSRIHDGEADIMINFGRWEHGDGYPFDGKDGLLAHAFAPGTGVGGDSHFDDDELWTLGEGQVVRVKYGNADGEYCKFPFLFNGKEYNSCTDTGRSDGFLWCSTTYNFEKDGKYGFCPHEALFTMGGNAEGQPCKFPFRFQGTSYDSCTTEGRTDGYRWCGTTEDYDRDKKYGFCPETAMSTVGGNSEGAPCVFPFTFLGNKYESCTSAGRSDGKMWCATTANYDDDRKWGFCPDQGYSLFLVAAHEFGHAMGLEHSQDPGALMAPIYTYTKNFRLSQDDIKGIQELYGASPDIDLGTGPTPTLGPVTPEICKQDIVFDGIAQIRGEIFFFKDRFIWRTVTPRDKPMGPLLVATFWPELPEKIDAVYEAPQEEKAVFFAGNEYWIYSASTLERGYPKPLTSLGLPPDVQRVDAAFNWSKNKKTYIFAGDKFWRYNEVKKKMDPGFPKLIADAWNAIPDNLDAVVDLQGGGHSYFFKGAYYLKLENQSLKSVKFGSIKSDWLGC
Chain of Tubulin (Sus scrofa) (P02550 whole entry, looked up): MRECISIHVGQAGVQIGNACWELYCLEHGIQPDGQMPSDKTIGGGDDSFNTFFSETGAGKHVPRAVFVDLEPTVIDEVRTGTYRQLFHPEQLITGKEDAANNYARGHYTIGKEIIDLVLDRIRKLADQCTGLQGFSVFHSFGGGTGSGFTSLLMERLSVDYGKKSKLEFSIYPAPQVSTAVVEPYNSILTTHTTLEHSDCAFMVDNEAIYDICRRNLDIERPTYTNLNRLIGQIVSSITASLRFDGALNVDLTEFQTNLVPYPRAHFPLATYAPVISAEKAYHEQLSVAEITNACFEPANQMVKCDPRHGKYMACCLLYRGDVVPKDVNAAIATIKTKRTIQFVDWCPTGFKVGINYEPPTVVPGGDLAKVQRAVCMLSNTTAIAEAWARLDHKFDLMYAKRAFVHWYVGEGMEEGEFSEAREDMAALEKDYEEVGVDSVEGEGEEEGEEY
Chain of Tubulin (Sus scrofa) (P02554 whole entry, looked up): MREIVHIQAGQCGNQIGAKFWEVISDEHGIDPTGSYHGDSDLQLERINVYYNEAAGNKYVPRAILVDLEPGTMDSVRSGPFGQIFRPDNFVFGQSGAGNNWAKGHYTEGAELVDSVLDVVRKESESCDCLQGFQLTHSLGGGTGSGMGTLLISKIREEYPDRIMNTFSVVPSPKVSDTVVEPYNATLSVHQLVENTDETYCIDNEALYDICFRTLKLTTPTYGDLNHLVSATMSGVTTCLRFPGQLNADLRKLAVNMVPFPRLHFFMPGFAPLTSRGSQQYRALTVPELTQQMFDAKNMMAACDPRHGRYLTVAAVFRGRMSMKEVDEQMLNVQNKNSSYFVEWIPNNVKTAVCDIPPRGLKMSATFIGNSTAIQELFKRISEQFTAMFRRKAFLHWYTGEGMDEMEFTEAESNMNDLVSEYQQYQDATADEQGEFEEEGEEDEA
Chain of N-lysine methyltransferase KMT5A (Homo sapiens) (Q9NQR1 whole entry): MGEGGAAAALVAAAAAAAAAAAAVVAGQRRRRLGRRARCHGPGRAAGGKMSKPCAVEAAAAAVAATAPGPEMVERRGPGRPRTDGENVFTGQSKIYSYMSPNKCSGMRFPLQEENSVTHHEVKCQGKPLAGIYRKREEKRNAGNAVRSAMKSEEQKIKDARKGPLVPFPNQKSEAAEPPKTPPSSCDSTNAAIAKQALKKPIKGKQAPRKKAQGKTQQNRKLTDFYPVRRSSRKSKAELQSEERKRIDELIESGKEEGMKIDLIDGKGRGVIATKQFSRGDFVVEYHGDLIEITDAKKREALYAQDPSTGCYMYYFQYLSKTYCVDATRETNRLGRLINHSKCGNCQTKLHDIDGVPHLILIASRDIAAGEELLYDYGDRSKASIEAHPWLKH
Chain of Focal adhesion kinase 1 (Homo sapiens) (Q05397 2-1052 limits assumed): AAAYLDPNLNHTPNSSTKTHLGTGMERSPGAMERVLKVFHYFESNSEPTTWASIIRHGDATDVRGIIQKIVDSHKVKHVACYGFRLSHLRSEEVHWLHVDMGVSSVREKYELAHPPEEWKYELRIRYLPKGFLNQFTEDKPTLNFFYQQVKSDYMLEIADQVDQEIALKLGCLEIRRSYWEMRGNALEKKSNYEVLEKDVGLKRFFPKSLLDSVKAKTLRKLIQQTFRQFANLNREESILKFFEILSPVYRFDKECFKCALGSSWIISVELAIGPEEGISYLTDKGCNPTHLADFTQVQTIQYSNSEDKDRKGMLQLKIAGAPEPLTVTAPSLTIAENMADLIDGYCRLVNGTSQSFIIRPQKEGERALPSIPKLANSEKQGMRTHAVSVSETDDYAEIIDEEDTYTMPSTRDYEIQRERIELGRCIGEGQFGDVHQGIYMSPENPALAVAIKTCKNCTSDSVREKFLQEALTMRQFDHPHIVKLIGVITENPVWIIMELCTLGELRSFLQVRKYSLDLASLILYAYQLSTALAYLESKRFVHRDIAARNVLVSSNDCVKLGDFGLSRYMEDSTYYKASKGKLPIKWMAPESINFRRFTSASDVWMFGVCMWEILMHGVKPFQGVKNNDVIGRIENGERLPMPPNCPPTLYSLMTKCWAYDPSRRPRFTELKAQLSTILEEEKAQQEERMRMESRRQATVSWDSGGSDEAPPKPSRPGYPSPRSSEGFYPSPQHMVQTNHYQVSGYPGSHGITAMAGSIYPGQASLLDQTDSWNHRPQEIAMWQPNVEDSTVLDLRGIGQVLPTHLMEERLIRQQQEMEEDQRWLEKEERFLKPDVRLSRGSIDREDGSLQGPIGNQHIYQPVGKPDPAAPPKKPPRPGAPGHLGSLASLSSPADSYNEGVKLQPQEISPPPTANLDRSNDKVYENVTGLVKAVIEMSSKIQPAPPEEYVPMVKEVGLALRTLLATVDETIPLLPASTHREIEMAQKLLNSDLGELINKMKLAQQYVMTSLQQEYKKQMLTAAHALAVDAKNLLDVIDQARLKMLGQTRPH
Chain of 3',5'-cyclic-AMP phosphodiesterase 4A (Homo sapiens) (P27815 whole entry): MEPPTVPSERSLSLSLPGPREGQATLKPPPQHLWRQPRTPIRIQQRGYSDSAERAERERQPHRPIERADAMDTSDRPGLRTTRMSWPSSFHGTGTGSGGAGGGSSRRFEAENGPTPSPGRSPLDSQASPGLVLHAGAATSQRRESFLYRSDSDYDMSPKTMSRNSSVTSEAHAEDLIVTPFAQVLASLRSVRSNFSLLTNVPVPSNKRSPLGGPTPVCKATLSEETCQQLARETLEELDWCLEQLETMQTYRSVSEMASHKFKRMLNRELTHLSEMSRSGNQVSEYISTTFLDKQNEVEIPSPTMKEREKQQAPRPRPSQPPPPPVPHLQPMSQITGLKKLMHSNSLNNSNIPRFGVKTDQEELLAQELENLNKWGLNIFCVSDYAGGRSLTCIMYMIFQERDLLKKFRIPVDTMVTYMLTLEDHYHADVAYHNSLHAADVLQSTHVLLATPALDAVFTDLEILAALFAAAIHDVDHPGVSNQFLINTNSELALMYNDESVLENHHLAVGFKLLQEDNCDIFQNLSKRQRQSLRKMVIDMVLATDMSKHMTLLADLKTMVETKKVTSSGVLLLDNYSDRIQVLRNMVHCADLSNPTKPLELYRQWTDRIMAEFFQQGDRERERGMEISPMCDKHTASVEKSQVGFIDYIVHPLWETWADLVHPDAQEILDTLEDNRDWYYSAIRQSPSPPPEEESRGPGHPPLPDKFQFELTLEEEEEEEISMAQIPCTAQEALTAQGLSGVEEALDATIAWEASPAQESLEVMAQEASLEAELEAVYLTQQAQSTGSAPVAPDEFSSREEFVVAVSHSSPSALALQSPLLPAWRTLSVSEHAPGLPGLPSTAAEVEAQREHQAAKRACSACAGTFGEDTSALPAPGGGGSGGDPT
Chain of Histone-lysine N-methyltransferase EHMT2 (Homo sapiens) (Q96KQ7 whole entry, the tested form may be a part): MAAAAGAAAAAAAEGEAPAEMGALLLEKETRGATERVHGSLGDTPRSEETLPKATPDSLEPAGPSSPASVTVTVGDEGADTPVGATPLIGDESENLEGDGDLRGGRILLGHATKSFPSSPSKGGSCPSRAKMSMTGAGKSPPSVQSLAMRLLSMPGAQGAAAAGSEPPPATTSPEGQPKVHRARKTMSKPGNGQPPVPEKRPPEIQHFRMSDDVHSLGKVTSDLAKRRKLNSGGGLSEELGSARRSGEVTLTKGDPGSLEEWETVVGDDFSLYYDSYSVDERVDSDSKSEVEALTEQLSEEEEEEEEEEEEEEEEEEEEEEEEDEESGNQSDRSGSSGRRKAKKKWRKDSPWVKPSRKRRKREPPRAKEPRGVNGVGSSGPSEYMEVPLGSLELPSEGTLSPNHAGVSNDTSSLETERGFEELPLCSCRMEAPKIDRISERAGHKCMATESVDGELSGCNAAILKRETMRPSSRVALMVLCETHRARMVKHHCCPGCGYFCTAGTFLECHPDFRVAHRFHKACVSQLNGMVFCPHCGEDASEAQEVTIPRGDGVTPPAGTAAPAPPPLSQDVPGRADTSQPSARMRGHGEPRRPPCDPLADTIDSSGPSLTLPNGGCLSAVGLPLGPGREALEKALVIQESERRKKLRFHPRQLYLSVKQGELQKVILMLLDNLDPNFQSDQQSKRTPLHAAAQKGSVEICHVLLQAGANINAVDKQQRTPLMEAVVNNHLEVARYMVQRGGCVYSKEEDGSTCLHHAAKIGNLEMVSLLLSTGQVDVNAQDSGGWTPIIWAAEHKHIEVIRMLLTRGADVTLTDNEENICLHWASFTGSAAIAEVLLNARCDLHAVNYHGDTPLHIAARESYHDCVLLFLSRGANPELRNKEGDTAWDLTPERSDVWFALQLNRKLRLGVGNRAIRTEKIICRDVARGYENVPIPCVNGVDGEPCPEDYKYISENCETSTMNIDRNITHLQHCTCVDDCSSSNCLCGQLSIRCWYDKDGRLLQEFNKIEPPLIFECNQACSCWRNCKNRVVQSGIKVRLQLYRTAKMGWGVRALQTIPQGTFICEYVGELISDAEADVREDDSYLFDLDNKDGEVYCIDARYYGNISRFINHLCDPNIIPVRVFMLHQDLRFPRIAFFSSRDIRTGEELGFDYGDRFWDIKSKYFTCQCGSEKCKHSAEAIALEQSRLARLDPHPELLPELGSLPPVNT

COc1ccc2c(c1)cc1n2CCN2C(=O)c3cc(F)ccc3N(C)C12 (configuration not stated)
inhibition [1]: < 20%
inhibition [2]: < 20%
inhibition [3]: < 20%
inhibition [4]: < 20%
inhibition [5]: < 20%
IC50 [6]: 6100 nM
inhibition [7]: < 20%
IC50 (K562): < 3 nM
inhibition [8]: < 20%
inhibition [9]: < 20%
IC50 (HCT-116 [10]): 2 nM
inhibition [11]: < 20%
Activity (HCT-116 [12]): 40.44%
IC50 (SK-HEP1): 1300 nM
inhibition [13]: < 20%
inhibition (Homo sapiens): < 20%
inhibition (Tubulin (Homo sapiens)): Active
solubility [14]: 1.5 µg/mL (≈ 4.27 µM)
inhibition [15]: < 20%
inhibition [16]: < 20%
Activity (HCT-116 [17]): 45.97%
IC50 (Tubulin): 26300 nM
inhibition (Tubulin (Sus scrofa)): Dose-dependent effect
inhibition [18]: < 20%
Activity [19]: Non-Toxic
IC50 (NCI-H446): > 200000 nM
Activity (HCT-116 [20]): 24.07%
